Usually IC50 stands for the concentration at which inhibition is half-maximal.

Each structure is given as a SMILES string. Activity calls are given as the source filed them. The calls are words filed in the database; no cut-off is given here.

Data on 13 compounds can be found in ChEMBL document CHEMBL6177917, “Synthesis and evaluation of tetrahydropyrrolo[1,2-a]quinolin-1(2H)-ones as new tubulin polymerization inhibitors” (RSC Med Chem, 2025).

The target in data set [1] is T1, Tubulin (Homo sapiens) (UniProt P68371+Q9H4B7+P0DPH7+P68366+Q13509+Q71U36+P04350+Q3ZCM7+P07437+P68363+Q9BQE3+Q6PEY2+Q13885+Q9BVA1+Q9BUF5). Kind of data set: Destabilization of microtubule network (unknown origin) assessed as effect on microtubule growth rate measured for 30 min by differential interference contrast microscopic analysis.
For data set [2], the target named is T1, Tubulin (Homo sapiens). The experiment in a line: Destabilization of microtubule network (unknown origin) assessed as decrease in catastrophes frequency measured for 30 min by differential interference contrast microscopic analysis.
For data set [3], the system named is A549. Kind of data set: Induction of cell cycle arrest in human A549 cells assessed as accumulation of cells at G2/M phase at 116 uM incubated for 24 hrs by PI staining based flow cytometric analysis. It is filed as functional. In a few lines:
(§1)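 A549 cells were grown 48 h, then given compound or DMSO for 24 h, with nocodazole as control. Cells were fixed in 70% ice-cold ethanol overnight and stained with 30 μg/mL propidium iodide. DNA content was read by flow cytometry, with linear gates for G0/G1, S and G2/M. Mean ± s.d. of 2–3 independent experiments; G2/M versus DMSO tested by Dunnett's test.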
(In general: A flow cytometer gives signals particle by particle.)

Data set [4] has as its system A549. The experiment in a line: Induction of cell cycle arrest in human A549 cells assessed as accumulation of cells at G2/M phase at 200 uM incubated for 24 hrs by PI staining based flow cytometric analysis. It is filed as functional. In a few lines:
as §1

In data set [5] the test system is A549. Kind of data set: Induction of mitotic arrest in human A549 cells assessed as increase in mitotic index at > 200 uM measured for 12 hrs by phase contrast microscopic analysis. It is filed as functional, cell-based.
Data set [6] relates to MCF7. Kind of data set: Induction of mitotic arrest in human MCF7 cells assessed as increase in mitotic index at > 200 uM measured for 12 hrs by phase contrast microscopic analysis. The class given is functional, cell-based.
Data set [7] deals with HeLa. Kind of data set: Induction of mitotic arrest in human HeLa cells assessed as increase in mitotic index at > 200 uM measured for 12 hrs by phase contrast microscopic analysis. It is filed as functional, cell-based.
Data set [8] has as its system A549. Kind of data set: Induction of cell cycle arrest in human A549 cells assessed as accumulation of cells at G2/M phase incubated for 24 hrs by PI staining based flow cytometry analysis. It is filed as functional. Particulars: for IC50: A549, 24 h. In a few lines:
as §1

Data set [9] has as its system A549. Kind of data set: Cytotoxicity against human A549 cells assessed as reduction in cell proliferation incubated for 72 hrs by MTT assay. The class given is toxicity, cell-based. The conditions noted are these: a549, 72 h. In a few lines:
(§2)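 Cells were seeded at 2500 per well in DMEM/F12 and left 24 h at 37 °C in 5% CO2 before treatment. Compounds came from DMSO stocks and were given at final 100–0.045 μM, eight dilutions, in triplicate, for 72 h. MTT (up to 0.5 mg/mL) was then added for 1.5 h and formazan dissolved in DMSO was read at 565 nm. Signal was normalized to untreated cells and IC50 calculated.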

Data set [10] has as its target T1, Tubulin (Homo sapiens). The experiment in a line: Destabilization of microtubule network (unknown origin) assessed as reduction in microtubule growth rate measured for 30 min by differential interference contrast microscopic analysis.
The test system of data set [11] is A549. The experiment in a line: Induction of cell cycle arrest in human A549 cells assessed as accumulation of cells at G2/M phase at 66 uM incubated for 24 hrs by PI staining based flow cytometric analysis. The class given is functional. In a few lines:
as §1

Data set [12] concerns A549. Kind of data set: Induction of cell cycle arrest in human A549 cells assessed as accumulation of cells at G0/G1 phase incubated for 24 hrs by PI staining based flow cytometry analysis. The conditions noted are these: dose <= 64.0 µM. It is filed as functional. In a few lines: as §1
The subject of data set [13] is A549. Kind of data set: Induction of cell cycle arrest in human A549 cells assessed as accumulation of cells at S phase incubated for 24 hrs by PI staining based flow cytometry analysis. The class given is functional. The conditions noted are these: dose <= 64.0 µM. In a few lines: as §1
Data set [14] can be described thus: Cytotoxicity against HEK293T cells assessed as reduction in cell proliferation incubated for 72 hrs by MTT assay. The class given is toxicity, cell-based, HEK293. The conditions noted are these: human. In a few lines:
as §2

In data set [15] the test system is Tubulin (Bos taurus). Kind of data set: Displacement of CPZ from tubulin (bovine brain) assessed as decrease in fluorescence intensity incubated for 1 hr by fluorescence based analysis. Particulars: dose 100.0 µM.
In data set [16] the test system is Tubulin (Bos taurus). Kind of data set: Destabilization of microtubule network of purified bovine brain tubulin in vitro assessed as decrease in catastrophes frequency at 25 uM measured for 30 min by differential interference contrast microscopic analysis.
For data set [17], the system named is Tubulin (Bos taurus). Kind of data set: Destabilization of microtubule network of purified bovine brain tubulin in vitro assessed as decrease in microtubule growth rate at 25 uM measured for 30 min by differential interference contrast microscopic analysis relative to control. Further details: scale not given: the % may be the effect or the level left.
The test system of data set [18] is A549. The experiment in a line: Induction of cell cycle arrest in human A549 cells assessed as accumulation of cells at G2/M phase at > 22 uM incubated for 24 hrs by PI staining based flow cytometric analysis. The class given is functional. In a few lines:
as §1

Data set [19] relates to A549. The experiment in a line: Induction of mitotic arrest in human A549 cells assessed as increase in mitotic index at > 50 uM measured for 12 hrs by phase contrast microscopic analysis. The class given is functional, cell-based.
Data set [20] relates to MCF7. The experiment in a line: Induction of mitotic arrest in human MCF7 cells assessed as increase in mitotic index at > 50 uM measured for 12 hrs by phase contrast microscopic analysis. The class given is functional, cell-based.
In data set [21] the test system is HeLa. The experiment in a line: Induction of mitotic arrest in human HeLa cells assessed as increase in mitotic index at > 50 uM measured for 12 hrs by phase contrast microscopic analysis. It is filed as functional, cell-based.
Data set [22] concerns A549. The experiment in a line: Induction of cell cycle arrest in human A549 cells assessed as accumulation of cells at G2/M phase up to 200 uM incubated for 24 hrs by PI staining based flow cytometric analysis. It is filed as functional. In a few lines:
as §1

For `COc1ccc(C2CCC(=O)N2c2cc(OC)c(OC)c(OC)c2)cc1OC` (racemic), on Tubulin (Homo sapiens) [1], the Activity result was “No effect”. For the same compound, the result at Tubulin (Homo sapiens) [2] was inactive.

As to `O=C1CCC(/C=C/c2ccccc2)N1c1ccccc1` (racemic), the result with A549 [3], in the data set with A549 [4], in the data set with A549 [5], in the data set with MCF7 [6], in the data set with HeLa [7] and on Tubulin (Homo sapiens) [2] was Active. The result on Tubulin (Homo sapiens) [10] was Active. Besides, the IC50 in the data set on A549 [8] is 82 µM. The Activity result in the data set on A549 [9] is reported as “Toxic”.

In the case of `COc1ccc(N2C(=O)CCC2c2ccc(OC)c(OC)c2)cc1` (racemic), the result on Tubulin (Homo sapiens) [1] was Active.

Turning to `CC(C)(C)c1ccc(N2C(=O)CCC2/C=C/c2ccccc2)cc1` (racemic), the Activity entry on Tubulin (Homo sapiens) [1] is “No effect”.

With `COc1cc(N2C(=O)CCC2c2ccc(Br)cc2)cc(OC)c1OC` (racemic), the Activity result at Tubulin (Homo sapiens) [1] was “No effect”. Besides, the outcome on Tubulin (Homo sapiens) [2] was inactive.

Consider `COc1ccc(C2CCC(=O)N2c2cccc3[nH]ccc23)cc1OC` (racemic), for which the Activity result at Tubulin (Homo sapiens) [1] is “No effect”.

Regarding `Cc1ccc([C@H]2C[C@H]3CCC(=O)N3c3ccccc32)cc1` (racemic), the result with A549 [11] was inactive. Also, the result at Tubulin (Homo sapiens) [1] was Active.

For the compound `O=C1CC[C@@H]2C[C@H](c3cccc(O)c3)c3ccccc3N12` (racemic), the Activity entry is “Dose-dependent-effect” with A549 [12], “Dose-dependent-effect” with A549 [13], “Dose-dependent-effect” in the data set on A549 [8] (dose <= 64.0 µM) and above 50% in the data set with Tubulin (Bos taurus) [17]. Besides, in the data set on A549 [8], the IC50 turned out to be 5.9 µM. In data set [14], the IC50 at 72 h came to 4.1 µM. Moreover, the result in the data set on Tubulin (Bos taurus) [15] and in the data set on Tubulin (Bos taurus) [16] was Active.

Turning to `O=C1CCC(c2c3ccccc3cc3ccccc23)N1c1ccc(C(F)(F)F)cc1` (racemic), the Activity entry on Tubulin (Homo sapiens) [1] was “No effect”.

On to `O=C1CC[C@@H]2C[C@H](c3ccccc3)c3ccccc3N12` (racemic), for which the outcome in the data set with A549 [18], with A549 [11], with A549 [5], in the data set on MCF7 [6], with HeLa [7] and with A549 [19] was Active. Besides, the outcome with MCF7 [20], in the data set on HeLa [21], on Tubulin (Homo sapiens) [2] and on Tubulin (Homo sapiens) [10] was Active. Further, the IC50 in the data set with A549 [8] stood at 22 µM. Moreover, the Activity entry in the data set on A549 [9] was “Toxic”.

In the case of `Cc1ccc(/C=C/C2CCC(=O)N2c2ccccc2)cc1` (racemic), in the data set on A549 [22], the result was inactive. Besides, the outcome at Tubulin (Homo sapiens) [1] was Active.

As for `Cc1ccccc1C1CCC(=O)N1c1ccc([N+](=O)[O-])cc1` (racemic), the Activity result on Tubulin (Homo sapiens) [1] is “No effect”.

In the case of `COc1ccc(N2C(=O)CCC2/C=C/c2ccc(C)cc2)cc1OC` (racemic), the result in the data set on A549 [22] was inactive. Also, the outcome on Tubulin (Homo sapiens) [1] was Active.
